Tb hexokinase: Trypanosoma brucei hexokinase 1 inhibitors, primary screen, biochemical, G6PDH-coupled NADH absorbance, MLSCN library. hexokinase 1 [Trypanosoma brucei]. recombinant TbHK1, G6PDH-coupled NADH A340. inhibition, % at 10 µM. hit rate 0.11% among 220,000. AID 1430, 2008;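 active = inhibition of 50% or more in the single-dose primary screen; inactive = inhibition below 50%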
RBBP9 inh: human RBBP9 inhibitors, primary screen, biochemical, fluorescence polarization, FP-Rh probe, HTS. Serine hydrolase RBBP9 (Homo sapiens), O75884. recombinant RBBP9. inhibition, % at 7.94 µM. hit rate 0.2% among 220,000;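 active = inhibition above the campaign mean of all tested compounds plus 3 SD, cut at about 14% in these data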;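 also: plate controls were DMSO wells with RBBP9 for no effect and wells lacking RBBP9 protein for full effect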
Target sequence (O75884 whole entry, looked up): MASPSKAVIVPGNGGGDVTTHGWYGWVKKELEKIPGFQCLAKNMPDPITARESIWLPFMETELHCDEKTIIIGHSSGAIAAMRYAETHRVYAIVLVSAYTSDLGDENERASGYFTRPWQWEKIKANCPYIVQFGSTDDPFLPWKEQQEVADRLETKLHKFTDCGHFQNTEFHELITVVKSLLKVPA
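Test system – recombinant human RBBP9 · Input – RBBP9 2.5 µM in dispensing solution, pre-mixing · Medium – Tris buffer pH 8.0, NaCl, Pluronic · Schedule – preincubation 30 min plus labeling 45 min at 25 °C · Measured by – fluorescence polarization · Measure – % inhibition · Controls – DMSO and no-protein wells · Replicates – one well per compound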
PfM18AAP inh: PfM18AAP inhibitors, malaria aminopeptidase, primary screen, biochemical, QFRET, recombinant enzyme; inhibition, % at 7.35 µM; H-Glu-NHMec fluorogenic cleavage; M18 aspartyl aminopeptidase (Plasmodium falciparum 3D7); hit rate 1.2% among 290,000;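 active = inhibition above the campaign mean inhibition over all tested compounds plus 3 SD, cut at about 28% in these data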;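 also: 0% = plate median of test compound wells and 100% = 2 mM ZnCl2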
TNF necrop inh: inhibitors of TNF-alpha triggered necroptosis, primary screen, cell-based, Jurkat FADD-/-, single concentration. hit rate 0.068% among 220,000. activation (protection from cell death), % at 10 µM. AID 463075, 2010. Jurkat FADD-/- TNF necroptosis rescue, ATP luminescence, 24 h; 0 = TNF only, 100 = no-TNF cells;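 active = activation, meaning protection from cell death, of at least 50% relative to plate controls; inactive = activation below 50%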;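 also: necroptosis triggered by 40 ng/mL TNF-alpha added together with compound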
L929 necroptosis: inhibitors of zVAD-triggered necroptosis, primary screen, L929 cells; L929 zVAD necroptosis rescue, ATP luminescence, 24 h; with zVAD 60 µM; viability rescue, % at 10 µM; hit rate 0.38% among 220,000;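 active = activation, scaled between plate controls, above about 75%, limit read from the data; inactive = activation under that limit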;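 also: 0% = zVAD with DMSO and 100% = DMSO alone without zVAD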
Hep lipid drop: inhibitors of hepatocyte lipid droplet formation, primary screen, imaging, high-throughput imaging, BODIPY stain | AML12 mouse hepatocytes, oleate lipid droplets | inhibition, % at 6.5 µM | hit rate 0.4% among 240,000;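 active = lipid droplet intensity inhibited by at least 50%, with more than 500 cells counted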
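Material: mouse AML12 hepatocyte cell line, fixed after treatment; Timing: compound with oleate, overnight; Technique: high-content imaging of BODIPY-stained droplets and DAPI nuclei; Probe or stimulus: oleate, 100 µM final; Dosing: compound at 6.5 µM only.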
Hep lipid conf: hepatocyte lipid droplet accumulation inhibitors, confirmation, imaging, AML12 mouse hepatocytes, single concentration, high-content; BODIPY lipid droplet imaging; droplets induced with 100 µM oleic acid; inhibition, % at 5.2 µM; AID 463183, 2010; hit rate 65% among 870; shares compounds with Hep lipid drop;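 active = inhibition of lipid droplet metric at least 50%, with more than 300 cells in each of four replicates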;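 also: plate controls were DMSO with oleic acid for no effect and 5 µM Triacsin-C for full effect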
AML12 tox img: AML12 hepatocyte cytotoxicity, counter-screen for hepatic lipid droplet formation project, imaging, DAPI nuclear morphology imaging; AML12 mouse hepatocytes; active compounds read high; cells fed 100 µM oleate overnight; z-score at 5 µM; hit rate 3% among 870; shares compounds with Hep lipid drop; in the data active = z-score above about 6.3;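 also: compound exposure lasted overnight at 37 °C before fixation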
AML12 tox ATP: AML12 hepatocyte cytotoxicity, confirmation, cytotoxicity control for hepatic lipid droplet formation project, cell-based, single concentration | shares compounds with Hep lipid drop | AML12 mouse hepatocyte viability, ATP luminescence; cells loaded with 100 µM oleic acid | cytotoxicity, % at 50 µM | 530 tested, under 10 active;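 active = cytotoxicity above 50% in each of four replicates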;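 also: compound exposure lasted overnight at 37 °C before the ATP read; 0% = DMSO-treated cells and 100% = wells with no cells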
* = called active by the depositor; · = no result given. This is a sample that favours compounds with a hit; in the whole collection about 2% have one here.

SMILES | Tb hexokinase | RBBP9 inh | PfM18AAP inh | TNF necrop inh | L929 necroptosis | Hep lipid drop | Hep lipid conf | AML12 tox img | AML12 tox ATP
O=C(NNS(=O)(=O)c1ccc([N+](=O)[O-])cc1)c1ccncc1 | · | · | 8.7 | · | · | 13.0 | · | · | ·
COc1ccc(CC(=O)Nc2oc(-c3ccccc3)c(-c3ccccc3)c2C#N)cc1OC | -6.6 | -10.5 | 0.6 | -8.1 | 0.1 | 97.0* | 109.6* | -0.0151 | 3.2
O=C(NCC(=O)N(c1cccnc1)C(C(=O)NC1CCCCC1)c1cccnc1)c1ccco1 (stereo unspecified) | 3.6 | -9.7 | -9.0 | -1.9 | -0.2 | -2.0 | · | · | ·
CCn1c(=O)c2cc(C(=O)NCCCOC)sc2c2ccccc21 | · | · | 2.9 | · | · | 13.6 | · | · | ·
COc1ccc(C(=O)CSc2nnc(CC(=O)Nc3ccccc3OC)n2C)cc1 | -5.9 | -3.1 | 0.3 | 2.6 | 1.6 | 59.1* | 56.1 | -0.912 | 8.6
CCOc1ccc(CCNC(=O)/C=C/c2ccco2)cc1OCC | · | · | -9.3 | · | · | 81.2* | 104.9* | -0.0463 | -8.9
O=C(CN(c1cccc(C(F)(F)F)c1)S(=O)(=O)c1ccccc1)N1CCOCC1 | -4.5 | -7.7 | 1.2 | -0.3 | 1.7 | · | · | · | ·
C#CCOCCOCCOCCNc1nc(N2CCN(C(=O)[C@H](CCC(=O)O)n3cc(C(N)CO)nn3)CC2)nc(N2CCN(C(=O)[C@H](CCC(=O)O)n3cc(C(N)CC(C)C)nn3)CC2)n1 (stereo partly specified) | -17.1 | · | · | 1.3 | 0.7 | -4.0 | · | · | ·
O=S(=O)(Nc1ncccn1)c1ccc(Cl)cc1 | · | · | 4.3 | · | · | 4.7 | · | · | ·
COc1cc(NC(=O)c2cccs2)c(OC)cc1NC(=O)CCC(=O)Nc1ccc2ncccc2c1 | -4.9 | -8.6 | -0.8 | 1.1 | -0.9 | 68.3* | 95.4* | 0.972 | 67.8
CCOc1ccc(CCNC(=O)Nc2ccccc2C)cc1OCC | · | · | 4.3 | · | · | 103.7* | 101.5* | 0.00741 | 7.1
O=C(Nc1ccc(F)c(Cl)c1)Nc1cnccn1 | 8.5 | 0.8 | 2.0 | 0.9 | 2.8 | 0.2 | · | · | ·
O=C(Cc1cccc2ccccc12)Nc1ccc(-c2cc3ccccc3oc2=O)cc1 | -10.0 | -4.7 | -18.0 | -3.9 | 0.7 | 71.8* | 100.0* | 0.57 | 12.6
COc1ccccc1N1CCN(C(=O)COc2ccc(S(=O)(=O)NC(C)(C)C)cc2)CC1 | -0.5 | 1.4 | -4.9 | 0.0 | 0.1 | 64.1* | 85.3* | -0.116 | ·
Oc1ccc(Br)cc1-c1ccn[nH]1 | -2.8 | -9.8 | -2.9 | 1.9 | 1.0 | -42.5 | · | · | ·
CCOc1cc(CNc2ccc3c(c2)CCC3)ccc1O | -17.0 | 10.7 | 11.2 | -8.3 | 0.5 | 5.3 | · | · | ·
CCOc1ccc(CCNC(=O)COC(=O)c2c(C)nn(-c3ccccc3)c2C)cc1OCC | · | · | 6.2 | · | · | 86.5* | 110.0* | -0.393 | 15.4
Nc1cc(Nc2ccccc2)c2nonc2c1[N+](=O)[O-] | · | · | -5.6 | · | · | 101.3* | 110.3* | 0.69 | 3.5
COC(=O)C1CN(S(=O)(=O)c2cc(OC)ccc2OC)CCS1 (stereo unspecified) | · | · | -0.1 | · | · | 3.4 | · | · | ·
CCOc1ccc(CCNC(=O)CSc2cc(=O)n(CC)c3ccccc23)cc1OCC | -12.4 | -5.5 | 4.3 | 1.7 | 0.1 | 93.3* | 105.1* | -0.186 | 13.9
Cc1ccccc1N/C(=N/S(=O)(=O)c1ccccc1)c1ccc(F)cc1 | -11.7 | -4.3 | -11.7 | 0.0 | -0.3 | 54.4* | -10.0 | 0.382 | ·
O=C(NCC(c1cccnc1)N1CCN(c2ccccc2F)CC1)c1cccc(Cl)c1 (stereo unspecified) | -11.0 | 2.0 | 0.0 | -1.4 | 0.0 | 0.0 | · | · | ·
COc1ccc(-c2cnc(SCC(=O)Nc3nc(C(C)(C)C)cs3)n2Cc2ccco2)cc1 | 0.6 | -8.7 | 4.2 | 0.5 | 0.6 | 64.2* | 93.8* | 1.43 | -31.5
Cc1cc(C(=O)Nc2ccncc2)ccc1[N+](=O)[O-] | · | · | -1.1 | · | · | · | · | · | ·
O=C(Nc1ccccc1NC(=O)c1ccccc1Cl)c1ccccc1Cl | · | · | 1.3 | · | · | -15.7 | · | · | ·
SMILES | Tb hexokinase | RBBP9 inh | PfM18AAP inh | TNF necrop inh | L929 necroptosis | Hep lipid drop | Hep lipid conf | AML12 tox img | AML12 tox ATP
Cc1ccc(-c2nnc(OCc3cccnc3)c3ccccc23)cc1 | 3.5 | -5.3 | 0.6 | 6.4 | 4.4 | 67.2* | 86.0* | 0.765 | 14.8
CCOc1ccc(CCNC(=O)Cn2cccc2C(=O)c2ccccc2C)cc1OCC | 24.1 | 0.6 | 1.4 | 2.7 | 0.3 | 100.7* | 109.1* | 0.288 | 16.1
Cc1ccc(-c2c(C)nn3c(N4CCOCC4)cc(C)nc23)cc1 | · | · | 0.5 | · | · | 70.6* | 108.3* | 0.364 | 4.1
CC(C)CC(NC(=O)/C(=C/c1ccco1)NC(=O)c1ccc(Br)o1)C(=O)O (stereo unspecified) | · | · | 2.9 | · | · | · | · | · | ·
CCOc1ccc(CCNC(=O)COC(=O)c2cc(OC)c(OC)c(OC)c2)cc1OCC | -0.8 | -11.8 | 1.9 | 2.5 | 13.4 | 75.0* | 108.7* | -0.531 | 11.3
CCn1c(=O)cc(OCC(=O)NCCc2cccc(C)c2)c2ccccc21 | -3.0 | -0.2 | 3.9 | -3.1 | 3.1 | -20.7 | · | · | ·
CC(C)(C)NC(=O)CSc1nc2[nH]ncc2c(=O)[nH]1 | -1.2 | -12.5 | 14.8 | -0.4 | 0.2 | 24.6 | · | · | ·
CC(=O)Oc1ccc(C(=O)Nn2cnnc2)cc1 | -3.9 | -2.0 | 15.4 | 0.4 | -1.0 | · | · | · | ·
COc1ccc(CC(=O)NNC(=O)c2ccc(Br)o2)cc1 | · | · | 2.4 | · | · | -1.7 | · | · | ·
C=CCNC(=S)Nc1cc(S(=O)(=O)N2CCOCC2)ccc1-n1cncn1 | -6.0 | 3.2 | -5.5 | 1.5 | 0.6 | 118.9* | -6.7 | -0.263 | ·

Source: PubChem (several laboratories)
